{"data": "Published values pooled from the literature", "target": "Serine/threonine-protein kinase ULK2 (ULK2, Homo sapiens, UniProt Q8IYT8)", "Sequence (Q8IYT8 1-1036, as in one of the studies)": "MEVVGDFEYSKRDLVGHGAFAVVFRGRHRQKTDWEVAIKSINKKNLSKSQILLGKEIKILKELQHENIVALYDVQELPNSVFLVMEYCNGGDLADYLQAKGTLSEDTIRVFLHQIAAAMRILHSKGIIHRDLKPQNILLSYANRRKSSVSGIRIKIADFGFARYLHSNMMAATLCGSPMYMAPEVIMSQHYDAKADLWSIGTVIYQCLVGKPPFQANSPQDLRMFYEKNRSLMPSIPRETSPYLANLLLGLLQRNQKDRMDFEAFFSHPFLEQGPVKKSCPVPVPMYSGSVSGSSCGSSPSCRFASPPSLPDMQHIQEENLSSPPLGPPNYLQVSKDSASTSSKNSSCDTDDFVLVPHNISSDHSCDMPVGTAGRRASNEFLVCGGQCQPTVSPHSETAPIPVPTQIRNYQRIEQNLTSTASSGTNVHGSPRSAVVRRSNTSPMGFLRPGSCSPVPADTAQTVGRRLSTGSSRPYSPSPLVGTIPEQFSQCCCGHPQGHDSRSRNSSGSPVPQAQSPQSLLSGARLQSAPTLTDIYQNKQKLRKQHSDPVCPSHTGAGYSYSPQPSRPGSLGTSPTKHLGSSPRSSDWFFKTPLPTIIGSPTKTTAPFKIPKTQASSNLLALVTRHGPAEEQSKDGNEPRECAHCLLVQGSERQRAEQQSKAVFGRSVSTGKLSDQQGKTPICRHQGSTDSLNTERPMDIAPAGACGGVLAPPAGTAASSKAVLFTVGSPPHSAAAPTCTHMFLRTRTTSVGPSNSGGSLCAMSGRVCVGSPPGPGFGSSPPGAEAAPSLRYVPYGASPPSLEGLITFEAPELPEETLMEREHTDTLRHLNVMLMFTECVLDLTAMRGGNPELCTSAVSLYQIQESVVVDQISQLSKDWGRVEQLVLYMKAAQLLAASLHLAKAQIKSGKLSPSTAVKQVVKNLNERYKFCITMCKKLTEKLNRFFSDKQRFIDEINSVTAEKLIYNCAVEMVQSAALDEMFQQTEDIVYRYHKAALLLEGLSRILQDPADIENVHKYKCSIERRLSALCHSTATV"}
{"SMILES": "COc1ccc2oc(-c3ccc4nc(N)oc4c3)c/c(=N\\c3ccccc3NC(=O)CCN)c2c1", "test": "binding", "conditions": "1 µM", "quantity": "remaining binding", "result": "106%"}
{"SMILES": "N#Cc1ccc(NC(=O)Nc2ccccc2)cc1", "test": "cell-free assay, competition with immobilised ligand", "conditions": "25 µM", "quantity": "remaining binding", "result": "86%"}
{"SMILES": "C=CC(=O)N1CCC[C@@H](n2nc(-c3ccc(Oc4ccccc4)cc3)c3c(N)ncnc32)C1", "test": "enzyme activity, inhibitor", "conditions": "1 µM", "quantity": "inhibition", "result": "13%"}
{"SMILES": "C#Cc1cc(-c2cc(Nc3nc(N[C@@H](C)c4ccc(F)cn4)ncc3Cl)n[nH]2)ccc1C=O", "test": "enzyme activity, inhibitor", "conditions": "0.2 µM", "quantity": "inhibition", "result": "5.21%"}
{"SMILES": "CN1CCN(C(=O)c2ccc(NC(=O)Nc3ccc(N(C)c4ccnc(Nc5ccc(CS(C)(=O)=O)cc5)n4)cc3)cc2)CC1", "test": "binding", "conditions": "1 µM", "quantity": "remaining binding", "result": "78%"}
{"SMILES": "CCCCC(=O)Nc1ccc(-c2ccc3ncn(CCC)c(=O)c3c2)cn1", "test": "binding, competition with immobilised ligand", "conditions": "0.5 µM", "quantity": "remaining binding", "result": "100%"}
{"SMILES": "Cc1ccc(NC(=O)c2ccnc(C(F)(F)F)c2)cc1-c1cc(OCCO)nc(N2CCOCC2)c1", "test": "binding", "conditions": "1 µM", "quantity": "remaining binding", "result": "100%"}
{"SMILES": "C=CC(=O)N1CCC([C@@H]2CCNc3c(C(N)=O)c(-c4ccc(Oc5ccccc5)cc4)nn32)CC1", "test": "enzyme activity, inhibitor", "conditions": "1 µM", "quantity": "inhibition", "result": "8%"}
